Results published in ChEMBL document CHEMBL3792365, “Dioxol and dihydrodioxin analogs of 2- and 3-phenylacetonitriles as potent anti-cancer agents with nanomolar activity against a variety of human cancer cells” (2016).

Legend:
Type in all cases: functional
[1] = tested on: 786-0; experiment: Growth inhibition of human 786-0 cells after 48 hrs by sulforhodamine B assay; conditions: 786-0, 48 h
In short: (§1)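 Five-dose testing against a 60-line human tumor cell panel. GI50 is the drug concentration giving a 50% reduction in net protein increase relative to untreated control cells.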

[2] = Growth inhibition of human SW620 cells after 48 hrs by sulforhodamine B assay; conditions: SW-620, 48 h
In short: (§2)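 Five-dose concentration series run across a panel of 60 human tumour cell lines. GI50 is taken as the drug concentration giving a 50% reduction in net protein increase relative to untreated control cells.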

[3] = Growth inhibition of human HCT15 cells after 48 hrs by sulforhodamine B assay; conditions: HCT-15, 48 h; in short: as §1
[4] = tested on: CCRF-CEM; experiment: Growth inhibition of human CCRF-CEM cells at 10 uM after 48 hrs by sulforhodamine B assay; conditions: values are per cent of control
[5] = tested on: A549; experiment: Growth inhibition of human A549/ATCC cells after 48 hrs by sulforhodamine B assay; conditions: A549, 48 h; in short: as §1
[6] = Growth inhibition of human HL-60(TB) cells at 10 uM after 48 hrs by sulforhodamine B assay; conditions: HL-60, 48 h, values are per cent of control
[7] = tested on: MCF7; experiment: Growth inhibition of human MCF7 cells at 10 uM after 48 hrs by sulforhodamine B assay; conditions: MCF7, 48 h, values are per cent of control
[8] = tested on: A498; experiment: Growth inhibition of human A498 cells after 48 hrs by sulforhodamine B assay; conditions: A498, 48 h; in short: as §1
[9] = Growth inhibition of human LOXIMVI cells after 48 hrs by sulforhodamine B assay; conditions: LOX IMVI; in short: as §1
[10] = Growth inhibition of human PC3 cells after 48 hrs by sulforhodamine B assay; conditions: PC-3, 48 h; in short: as §2
[11] = Growth inhibition of human MOLT4 cells at 10 uM after 48 hrs by sulforhodamine B assay; conditions: MOLT-4, 48 h, values are per cent of control
[12] = tested on: NCI-H226; experiment: Growth inhibition of human NCI-H226 cells at 10 uM after 48 hrs by sulforhodamine B assay; conditions: NCI-H226, 48 h, values are per cent of control
[13] = tested on: SK-MEL-5; experiment: Growth inhibition of human SK-MEL-5 cells after 48 hrs by sulforhodamine B assay; conditions: SK-MEL-5, 48 h; in short: as §2
[14] = Growth inhibition of human IGROV1 cells after 48 hrs by sulforhodamine B assay; conditions: IGROV-1, 48 h; in short: as §1
[15] = Growth inhibition of human HCC2998 cells after 48 hrs by sulforhodamine B assay; conditions: HCC 2998, 48 h; in short: as §1
[16] = tested on: SK-MEL-2; experiment: Growth inhibition of human SK-MEL-2 cells after 48 hrs by sulforhodamine B assay; conditions: SK-MEL-2, 48 h; in short: as §2
[17] = tested on: 786-0; experiment: Growth inhibition of human 786-0 cells at 10 uM after 48 hrs by sulforhodamine B assay; conditions: 786-0, 48 h, values are per cent of control
[18] = Growth inhibition of human TK10 cells at 10 uM after 48 hrs by sulforhodamine B assay; conditions: TK-10, 48 h, values are per cent of control
[19] = Growth inhibition of human OVCAR3 cells at 10 uM after 48 hrs by sulforhodamine B assay; conditions: OVCAR-3, 48 h, values are per cent of control
[20] = tested on: SR; experiment: Growth inhibition of human SR cells at 10 uM after 48 hrs by sulforhodamine B assay; conditions: values are per cent of control
[21] = Growth inhibition of human HOP92 cells at 10 uM after 48 hrs by sulforhodamine B assay; conditions: HOP-92, 48 h, values are per cent of control
[22] = Growth inhibition of human RPMI8226 cells at 10 uM after 48 hrs by sulforhodamine B assay; conditions: RPMI-8226, 48 h, values are per cent of control
[23] = tested on: M14; experiment: Growth inhibition of human M14 cells after 48 hrs by sulforhodamine B assay; conditions: M14, 48 h; in short: as §1
[24] = Growth inhibition of human PC3 cells at 10 uM after 48 hrs by sulforhodamine B assay; conditions: PC-3, 48 h, values are per cent of control
[25] = tested on: Malme-3M; experiment: Growth inhibition of human MALME-3M cells at 10 uM after 48 hrs by sulforhodamine B assay; conditions: values are per cent of control
[26] = tested on: NCI-H23; experiment: Growth inhibition of human NCI-H23 cells at 10 uM after 48 hrs by sulforhodamine B assay; conditions: NCI-H23, 48 h, values are per cent of control
[27] = Growth inhibition of human OVCAR3 cells after 48 hrs by sulforhodamine B assay; conditions: OVCAR-3, 48 h; in short: as §2
[28] = Growth inhibition of human HL-60(TB) cells after 48 hrs by sulforhodamine B assay; conditions: HL-60, 48 h
In short: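 Five-dose study across the 60-cell human tumour panel. GI50 is the drug concentration giving a 50% reduction in net protein increase relative to control cells.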

[29] = tested on: SK-MEL-2; experiment: Growth inhibition of human SK-MEL-2 cells at 10 uM after 48 hrs by sulforhodamine B assay; conditions: SK-MEL-2, 48 h, values are per cent of control
[30] = tested on: MDA-MB-435; experiment: Growth inhibition of human MDA-MB-435 cells after 48 hrs by sulforhodamine B assay; conditions: MDA-MB-435, 48 h; in short: as §1
[31] = Growth inhibition of human HOP92 cells after 48 hrs by sulforhodamine B assay; conditions: HOP-92, 48 h; in short: as §1
[32] = Growth inhibition of human UACC257 cells at 10 uM after 48 hrs by sulforhodamine B assay; conditions: UACC-257, 48 h, values are per cent of control
[33] = tested on: HT-29; experiment: Growth inhibition of human HT-29 cells at 10 uM after 48 hrs by sulforhodamine B assay; conditions: HT-29, 48 h, values are per cent of control
[34] = Growth inhibition of human HOP62 cells after 48 hrs by sulforhodamine B assay; conditions: HOP-62, 48 h; in short: as §1
[35] = Growth inhibition of human SF539 cells after 48 hrs by sulforhodamine B assay; conditions: SF-539, 48 h; in short: as §2
[36] = tested on: SR; experiment: Growth inhibition of human SR cells after 48 hrs by sulforhodamine B assay; in short: as §2
[37] = tested on: ACHN; experiment: Growth inhibition of human ACHN cells after 48 hrs by sulforhodamine B assay; in short: as §1
[38] = Growth inhibition of human SF295 cells at 10 uM after 48 hrs by sulforhodamine B assay; conditions: SF-295, 48 h, values are per cent of control
[39] = Growth inhibition of human SF268 cells after 48 hrs by sulforhodamine B assay; conditions: SF-268, 48 h; in short: as §2
[40] = Growth inhibition of human SKOV3 cells at 10 uM after 48 hrs by sulforhodamine B assay; conditions: SK-OV-3, 48 h, values are per cent of control
[41] = tested on: CCRF-CEM; experiment: Growth inhibition of human CCRF-CEM cells after 48 hrs by sulforhodamine B assay; in short: as §1
[42] = tested on: SK-MEL-28; experiment: Growth inhibition of human SK-MEL-28 cells after 48 hrs by sulforhodamine B assay; conditions: SK-MEL-28, 48 h; in short: as §2
[43] = Growth inhibition of human SNB75 cells after 48 hrs by sulforhodamine B assay; conditions: SNB-75, 48 h; in short: as §2
[44] = Growth inhibition of human Caki1 cells after 48 hrs by sulforhodamine B assay; conditions: CAKI-1, 48 h; in short: as §1

## COc1ccc(/C=C(\C#N)c2ccc3c(c2)OCO3)cc1
[1]
  GI50: 18900 nM
[2]
  GI50: 120 nM
[3]
  GI50: 70 nM
[4]
  growth, % of control at 10 µM: 21.6%
[5]
  GI50: 270 nM
[6]
  growth, % of control at 10 µM: 0.1%
[7]
  growth, % of control at 10 µM: 20.7%
[8]
  GI50: 200 nM
[9]
  GI50: 570 nM
[10]
  GI50: 320 nM
[11]
  growth, % of control at 10 µM: 19.5%
[12]
  growth, % of control at 10 µM: 71.8%
[13]
  GI50: 210 nM
[14]
  GI50: 3600 nM
[15]
  GI50: 5260 nM
[16]
  GI50: 210 nM
[17]
  growth, % of control at 10 µM: 50.3%
[18]
  growth, % of control at 10 µM: 32.2%
[19]
  growth, % of control at 10 µM: 4.9%
[20]
  growth, % of control at 10 µM: 11.8%
[21]
  growth, % of control at 10 µM: 40.4%
[22]
  growth, % of control at 10 µM: 18.9%
[23]
  GI50: 120 nM
[24]
  growth, % of control at 10 µM: 21.2%
[25]
  growth, % of control at 10 µM: 24.3%
[26]
  growth, % of control at 10 µM: 43.2%
[27]
  GI50: 270 nM
[28]
  GI50: 240 nM
[29]
  growth, % of control at 10 µM: -17.7%
[30]
  GI50: 30 nM
[31]
  GI50: 4220 nM
[32]
  growth, % of control at 10 µM: 23%
[33]
  growth, % of control at 10 µM: 6%
[34]
  GI50: 300 nM
[35]
  GI50: 250 nM
[36]
  GI50: 50 nM
[37]
  GI50: 520 nM
[38]
  growth, % of control at 10 µM: 11.2%
[39]
  GI50: 730 nM
[40]
  growth, % of control at 10 µM: 28.8%
[41]
  GI50: 250 nM
[42]
  GI50: 450 nM

## COc1ccc(/C=C(\C#N)c2ccc3c(c2)OCO3)c(OC)c1
[1]
  GI50: 4930 nM
[2]
  GI50: 1230 nM
[3]
  GI50: 870 nM
[4]
  growth, % of control at 10 µM: 27%
[5]
  GI50: 2650 nM
[6]
  growth, % of control at 10 µM: 7.1%
[8]
  GI50: 1330 nM
[9]
  GI50: 5330 nM
[10]
  GI50: 3030 nM
[11]
  growth, % of control at 10 µM: 22.7%
[12]
  growth, % of control at 10 µM: 73.8%
[13]
  GI50: 2580 nM
[14]
  GI50: 8800 nM
[15]
  GI50: 11900 nM
[16]
  GI50: 720 nM
[17]
  growth, % of control at 10 µM: 52.1%
[18]
  growth, % of control at 10 µM: 49.7%
[19]
  growth, % of control at 10 µM: 15.3%
[20]
  growth, % of control at 10 µM: 15.5%
[22]
  growth, % of control at 10 µM: 58.1%
[23]
  GI50: 1320 nM
[24]
  growth, % of control at 10 µM: 47%
[25]
  growth, % of control at 10 µM: 49.3%
[26]
  growth, % of control at 10 µM: 59.1%
[27]
  GI50: 3100 nM
[28]
  GI50: 1490 nM
[29]
  growth, % of control at 10 µM: 2.7%
[30]
  GI50: 300 nM
[31]
  GI50: 7420 nM
[32]
  growth, % of control at 10 µM: 44.7%
[33]
  growth, % of control at 10 µM: 10%
[34]
  GI50: 3300 nM
[35]
  GI50: 1610 nM
[36]
  GI50: 530 nM
[37]
  GI50: 4920 nM
[38]
  growth, % of control at 10 µM: 27.1%
[39]
  GI50: 9360 nM
[40]
  growth, % of control at 10 µM: 33.2%
[41]
  GI50: 1560 nM
[42]
  GI50: 4470 nM

## COc1cc(/C(C#N)=C/c2ccc3c(c2)OCCO3)cc(OC)c1OC
[1]
  GI50: 40 nM
[2]
  GI50: 40 nM
[3]
  GI50: 40 nM
[43]
  GI50: 30 nM
[4]
  growth, % of control at 10 µM: 0.4%
[5]
  GI50: 60 nM
[6]
  growth, % of control at 10 µM: -46.3%
[7]
  growth, % of control at 10 µM: 14.6%
[8]
  GI50: 30 nM
[9]
  GI50: 60 nM
[10]
  GI50: 60 nM
[11]
  growth, % of control at 10 µM: -14.3%
[12]
  growth, % of control at 10 µM: 43.9%
[13]
  GI50: 30 nM
[14]
  GI50: 630 nM
[15]
  GI50: 140 nM
[17]
  growth, % of control at 10 µM: 14.8%
[18]
  growth, % of control at 10 µM: 48.5%
[20]
  growth, % of control at 10 µM: -11%
[21]
  growth, % of control at 10 µM: -1.7%
[22]
  growth, % of control at 10 µM: 39.2%
[23]
  GI50: 30 nM
[24]
  growth, % of control at 10 µM: 26.5%
[25]
  growth, % of control at 10 µM: 64.3%
[26]
  growth, % of control at 10 µM: 20.7%
[27]
  GI50: 40 nM
[28]
  GI50: 40 nM
[29]
  growth, % of control at 10 µM: 24.1%
[30]
  GI50: 20 nM
[31]
  GI50: 120 nM
[32]
  growth, % of control at 10 µM: 76%
[33]
  growth, % of control at 10 µM: 0.4%
[34]
  GI50: 50 nM
[35]
  GI50: 20 nM
[36]
  GI50: 60 nM
[37]
  GI50: 80 nM
[38]
  growth, % of control at 10 µM: -8%
[39]
  GI50: 110 nM
[40]
  growth, % of control at 10 µM: 17.6%
[44]
  GI50: 50 nM
[41]
  GI50: 210 nM
[42]
  GI50: 60 nM
